The target in experiment [1] is glyceraldehyde-3-phosphate dehydrogenase (glycosomal GAPDH per title). Description: TInhibition of glyceraldehyde-3-phosphate dehydrogenase in Leishmania mexicana. The procedure, abridged:
(§1)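 Enzyme sources: human erythrocyte GAPDH, glycosomal GAPDH from T. brucei, and glycosomal GAPDH from L. mexicana. IC50 is the inhibitor concentration at which 50% of enzyme activity remains. Poorly soluble compounds were not tested above their solubility limit, and the remaining activity at that level was recorded instead.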

Experiment [2] concerns the target glycosomal glyceraldehyde-3-phosphate dehydrogenase (GAPDH). Description: Inhibition of glyceraldehyde-3-phosphate dehydrogenase in Trypanosoma brucei. Put shortly: as §1

The text below walks through data of BindingDB's records for doi:10.1021/jm00019a014 (University of Ghent, 1995).

Turning to `COc1cccc(C(=O)NC2C(O)C(CO)OC2n2cnc3c(N)nc(C)nc32)c1` (stereo unspecified) [N-[2-(6-Amino-2-methyl-purin-9-yl)-4-hydroxy-5-hydroxymethyl-tetrahydro-furan-3-yl]-3-methoxy-benzamide], the IC50 in experiment [1] and in experiment [2] was above 10 mM throughout.
For the molecule `CC(C)COC(=O)NC1C(O)C(CO)OC1n1cnc2c(N)ncnc21` (stereo unspecified) [[2-(6-Amino-purin-9-yl)-4-hydroxy-5-hydroxymethyl-tetrahydro-furan-3-yl]-carbamic acid isobutyl ester], the IC50 in experiment [1] and in experiment [2] was above 10 mM in each case.
As to `Nc1ncnc2c1ncn2C1OC(CO)C(O)C1NCc1ccccc1` (stereo unspecified) [5-(6-Amino-purin-9-yl)-4-benzylamino-2-hydroxymethyl-tetrahydro-furan-3-ol], the IC50 in experiment [1] and in experiment [2] was above 10 mM throughout.

For orientation: IC50 means the concentration needed to halve the response being measured. The low end stands for inhibition by little substance, the high end for a need for much substance.
